Tests used:
[1] = (§1) Drug metabolism in human liver S9 fraction assessed as Rp,Sp-dinucleotide-1 (O-((2R,3S,5R)-5-(6-amino-9H-purin-9-yl)-3-hydroxytetrahydrofuran-2-yl)methyl O-(2R,3R,4R,5R)-5-(2,4-dioxo-3,4-dihydropyrimidin-1(2H)-yl)-2-(hydroxymethyl)-4-methoxytetrahydrofuran-3-yl S-hydrogen phosphorothioate) metabolite formation at 10 uM by HPLC analysis; assay type: ADME, subcellular; conditions: s9, 10 µM
Procedure, shortened: (§2)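 Pooled human liver S9 (1 mg/ml) pretreated 15 min on ice with alamethicin (10 µg/ml). Incubated with prodrug (10 µM), NADPH 1.3 mM, UDP-GlcUA 5 mM, S-adenosylmethionine 0.1 mM, PAPS 0.1 mM and acetyl-CoA 1 mM in PBS at 37°C with shaking. Sampled at 1, 4 and 6 h, acetonitrile-quenched, then analysed by HPLC and LC/MS.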

[2] = as §1, with “LC/MS” for “HPLC”; assay type: ADME, subcellular; conditions: s9, 10 µM; procedure, shortened: as §2
[3] = Half life of the compound in simulated gastric fluid by HPLC analysis; assay type: ADME
Procedure, shortened: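 Stock of 2 mg/100 µl in DMSO; 10 µl added to 200 µl simulated gastric fluid (NaCl, porcine pepsin, HCl, pH 1.2) or simulated intestinal fluid (KH2PO4, NaOH, pancreatin, pH 6.8), 37°C. Aliquots at 15 min, 30 min, 1 h, 3 h were quenched with acetonitrile (SGF neutralised to pH 7.0), centrifuged, lyophilised, reconstituted in water, analysed by C18 HPLC.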

Liver microsome [4] = experiment: as §1, with “microsomes” for “S9 fraction”, “uM incubated up to 8 hrs” for “uM”; assay type: ADME
Procedure, shortened: (§3)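 Microsomes (1 mg/ml) pretreated 15 min on ice with alamethicin (10 µg/ml). Incubated with prodrug (10 µM final), NADPH 1.3 mM and UDP-GlcUA 5 mM in PBS at 37°C with shaking. Sampled at 1, 4, 6 and 8 h and quenched with acetonitrile. Supernatant lyophilised, reconstituted in water, analysed by C18 HPLC and by LC/MS.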

Liver microsome [5] = experiment: as §1, with “microsomes” for “S9 fraction”, “uM incubated up to 8 hrs” for “uM”, “LC/MS” for “HPLC”; assay type: ADME; procedure, shortened: as §3
[6] = Time for almost complete conversion of the compound to 1 in simulated intestinal fluid by HPLC analysis
Liver [7] = experiment: Drug level in human liver S9 fraction treated with Rp,Sp-dinucleotide-2 at 10 uM by HPLC analysis; assay type: ADME, subcellular; conditions: s9, 10 µM
Procedure, shortened: (§4)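 Pooled human liver S9 (1 mg/ml), alamethicin-treated (10 μg/ml, 15 min on ice), with NADPH 1.3 mM, UDP-GlcUA 5 mM in 1× PBS; substrate 10 μM final. Incubated 37°C shaking; sampled 1, 4, 6 h, acetonitrile quench, centrifuged, supernatant lyophilised, reconstituted in water; HPLC (C18, 25°C, 5–50% acetonitrile in 0.1 M NH4OAc over 45 min) and LC/MS.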

Liver [8] = experiment: Drug level in human liver S9 fraction treated with Rp,Sp-dinucleotide-2 at 10 uM by LC/MS analysis; assay type: ADME, subcellular; conditions: s9, 10 µM; procedure, shortened: as §4
[9] = Stability of the compound in simulated intestinal fluid by HPLC analysis; assay type: ADME; conditions: simulated gi fluid
Procedure, shortened: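 Simulated intestinal fluid: KH2PO4 6.8 g/l with NaOH, pancreatin 10 g/l, pH 6.8. DMSO stock (2 mg/100 μl), 10 μl added to 200 μl SIF, 37°C; aliquots at 15 min, 30 min, 1 h, 3 h quenched with acetonitrile, centrifuged, supernatant lyophilised, reconstituted in water, analysed by C18 HPLC.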

Liver microsome [10] = experiment: Drug level in human liver microsomes treated with Rp,Sp-dinulceotide-2 at 10 uM incubated up to 8 hrs by HPLC analysis; assay type: ADME
Procedure, shortened: (§5)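 Liver microsomes 1 mg/ml pretreated with alamethicin 10 μg/ml on ice 15 min; NADPH 1.3 mM and UDP-GlcUA 5 mM added in 1× PBS, substrate 10 μM final. Shaking bath at 37°C; aliquots at 1, 4, 6, 8 h quenched with acetonitrile, centrifuged, supernatant lyophilised and redissolved in water; analysed by C18 HPLC (5–50% acetonitrile/0.1 M NH4OAc gradient) and LC/MS.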

Liver microsome [11] = experiment: Drug level in human liver microsomes treated with Rp,Sp-dinulceotide-2 at 10 uM incubated up to 8 hrs by LC/MS analysis; assay type: ADME; procedure, shortened: as §5

SMILES	Drug metabolism [1]	Drug metabolism [2]	half-life [3] [h]	Drug metabolism (Liver microsome [4])	Drug metabolism (Liver microsome [5])	time for complete conversion [6] [min]	Drug metabolism (Liver [7])	Drug metabolism (Liver [8])	Stability [9]	Drug metabolism (Liver microsome [10])	Drug metabolism (Liver microsome [11])
CO[C@@H]1[C@H](OP(=O)(OC[C@H]2O[C@@H](n3cnc4c(N)ncnc43)C[C@@H]2O)SCOC(=O)OC(C)C)[C@@H](CO)O[C@H]1n1ccc(=O)[nH]c1=O (some centres not stated) [INARIGIVIR SOPROXIL]	metabolite_detected	metabolite_detected	> 3	metabolite_detected	metabolite_detected	180					
CO[C@@H]1[C@H](OP(=O)(S)OC[C@H]2O[C@@H](n3cnc4c(N)ncnc43)C[C@@H]2O)[C@@H](CO)O[C@H]1n1ccc(=O)[nH]c1=O (some centres not stated) [INARIGIVIR]			< 0.25				metabolite_detected	metabolite_detected	Stable	metabolite_detected	metabolite_detected
